Results reported in ChEMBL document CHEMBL5143669, “Stapled peptides as scaffolds for developing radiotracers for intracellular targets: Preliminary evaluation of a radioiodinated MDM2-binding stapled peptide in the SJSA-1 osteosarcoma model” (Bioorg Med Chem Lett, 2022).

What was measured:
[1] = Biodistribution in Urinary bladder of athymic mouse xenografted with human SJSA-1 cells at 166.5 kBq, iv after 24 hrs by automated gamma counting method; assay type: ADME, organism-based; settings: in vivo
In short: (§1)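 Athymic mice bearing flank SJSA-1 xenografts received 125I-SIB-labeled peptide (166.5 kBq, 100 μL) by tail vein; groups of five per time point. Tumor, blood and organs were taken at 0.5–24 h and counted by gamma counter; values expressed as %ID/g.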

[2] = Biodistribution in Blood of athymic mouse xenografted with human SJSA-1 cells at 166.5 kBq, iv after 24 hrs by automated gamma counting method; assay type: ADME, organism-based; settings: in vivo
In short: (§2)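 125I-labeled peptide (166.5 kBq in 100 μL) was injected via tail vein into athymic mice bearing flank SJSA-1 xenografts, n = 5 per time point. Tumors, blood and major organs were gamma-counted at 0.5, 2, 6 and 24 h post-injection. Values are %ID/g.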

[3] = Biodistribution in Brain of athymic mouse xenografted with human SJSA-1 cells at 166.5 kBq, iv after 6 hrs by automated gamma counting method; assay type: ADME, organism-based; settings: in vivo; in short: as §2
[4] = Biodistribution in Spleen of athymic mouse xenografted with human SJSA-1 cells at 166.5 kBq, iv after 24 hrs by automated gamma counting method; assay type: ADME, organism-based; settings: in vivo; in short: as §2
[5] = Biodistribution in Spleen of athymic mouse xenografted with human SJSA-1 cells at 166.5 kBq, iv after 2 hrs by automated gamma counting method; assay type: ADME, organism-based; settings: in vivo; in short: as §2
[6] = Biodistribution in Skin of athymic mouse xenografted with human SJSA-1 cells at 166.5 kBq, iv after 2 hrs by automated gamma counting method; assay type: ADME, organism-based, Skin of body; settings: in vivo; in short: as §2
[7] = Biodistribution in Large intestine of athymic mouse xenografted with human SJSA-1 cells at 166.5 kBq, iv after 6 hrs by automated gamma counting method; assay type: ADME, organism-based; settings: in vivo; in short: as §2
[8] = Biodistribution in Muscle of athymic mouse xenografted with human SJSA-1 cells at 166.5 kBq, iv after 6 hrs by automated gamma counting method; assay type: ADME, organism-based, Muscle tissue; settings: in vivo; in short: as §2
[9] = Biodistribution in Thyroid of athymic mouse xenografted with human SJSA-1 cells at 166.5 kBq, iv after 2 hrs by automated gamma counting method; assay type: ADME, organism-based, Thyroid gland; settings: in vivo; in short: as §1
[10] = Biodistribution in Thyroid of athymic mouse xenografted with human SJSA-1 cells at 166.5 kBq, iv after 6 hrs by automated gamma counting method; assay type: ADME, organism-based, Thyroid gland; settings: in vivo; in short: as §1
[11] = Drug uptake in MDM2-amplified human SJSA-1 cells expressing wild type p53 assessed as initially bound radioactivity incubated for 2 hrs subsequently re-incubating the cells with fresh medium for up to 2 hrs; assay type: ADME, cell-based; settings: sjsa-1, 2 h
In short: (§3)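 SJSA-1 cells were loaded with 125I-labeled peptide for 1 h, then reincubated in fresh medium for 0.5–2 h. Cell-retained activity and cumulative release into the supernatant were expressed as percentage of initially bound activity.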

[12] = Biodistribution in Heart of athymic mouse xenografted with human SJSA-1 cells at 166.5 kBq, iv after 30 mins by automated gamma counting method; assay type: ADME, organism-based; settings: in vivo, 0.5 h; in short: as §2
[13] = Biodistribution in Skin of athymic mouse xenografted with human SJSA-1 cells at 166.5 kBq, iv after 6 hrs by automated gamma counting method; assay type: ADME, organism-based, Skin of body; settings: in vivo; in short: as §2
[14] = Drug uptake in MDM2-amplified human SJSA-1 cells expressing wild type p53 assessed as initially bound radioactivity incubated for 1 hrs subsequently re-incubating the cells with fresh medium for up to 2 hrs; assay type: ADME, cell-based; settings: sjsa-1, 1 h; in short: as §3
[15] = Biodistribution in Liver of athymic mouse xenografted with human SJSA-1 cells at 166.5 kBq, iv after 2 hrs by automated gamma counting method; assay type: ADME, organism-based; settings: in vivo; in short: as §2
[16] = Biodistribution in Brain of athymic mouse xenografted with human SJSA-1 cells at 166.5 kBq, iv after 24 hrs by automated gamma counting method; assay type: ADME, organism-based; settings: in vivo; in short: as §2
[17] = Biodistribution in Kidney of athymic mouse xenografted with human SJSA-1 cells at 166.5 kBq, iv after 2 hrs by automated gamma counting method; assay type: ADME, organism-based; settings: in vivo; in short: as §2
[18] = Lipophilicity, logD of the compound using n-octanol and phosphate-buffered saline at pH 7.4 by the shake flask method; assay type: physicochemical
In short: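 Shake-flask partition of the 125I-labeled peptide between n-octanol and PBS pH 7.4; logD from n = 4.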

[19] = Drug uptake in MDM2-amplified human SJSA-1 cells expressing wild type p53 assessed as initially bound radioactivity incubated for 0.5 hrs subsequently re-incubating the cells with fresh medium for up to 2 hrs; assay type: ADME, cell-based; settings: sjsa-1, 0.5 h; in short: as §3
[20] = Biodistribution in Lung of athymic mouse xenografted with human SJSA-1 cells at 166.5 kBq, iv after 30 mins by automated gamma counting method; assay type: ADME, organism-based; settings: in vivo, 0.5 h; in short: as §2
[21] = Biodistribution in Blood of athymic mouse xenografted with human SJSA-1 cells at 166.5 kBq, iv after 2 hrs by automated gamma counting method; assay type: ADME, organism-based; settings: in vivo; in short: as §2
[22] = Biodistribution in Stomach of athymic mouse xenografted with human SJSA-1 cells at 166.5 kBq, iv after 6 hrs by automated gamma counting method; assay type: ADME, organism-based; settings: in vivo; in short: as §1
[23] = Biodistribution in Brain of athymic mouse xenografted with human SJSA-1 cells at 166.5 kBq, iv after 30 mins by automated gamma counting method; assay type: ADME, organism-based; settings: in vivo, 0.5 h; in short: as §2
[24] = Biodistribution in Urinary bladder of athymic mouse xenografted with human SJSA-1 cells at 166.5 kBq, iv after 6 hrs by automated gamma counting method; assay type: ADME, organism-based; settings: in vivo; in short: as §1
[25] = Biodistribution in Tumor of athymic mouse xenografted with human SJSA-1 cells at 166.5 kBq, iv after 30 mins by automated gamma counting method; assay type: ADME, organism-based, Neoplasm; settings: in vivo, 0.5 h; in short: as §1
[26] = Drug uptake in MDM2-amplified human SJSA-1 cells expressing wild type p53 at 5 to 50 uM incubated for 60 mins; assay type: ADME, cell-based; settings: sjsa-1, 1 h, dose 5-50 µM
In short: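 For uptake kinetics, SJSA-1 cells in serum-free RPMI-1640 were incubated 30–120 min with 125I-labeled peptide, with or without 50 μM unlabeled parent peptide. Cells were washed with PBS and lysed, and uptake was normalized to protein (%/mg protein). Triplicates, mean ± SD.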

[27] = Biodistribution in Brain of athymic mouse xenografted with human SJSA-1 cells at 166.5 kBq, iv after 2 hrs by automated gamma counting method; assay type: ADME, organism-based; settings: in vivo; in short: as §2
[28] = Biodistribution in Large intestine of athymic mouse xenografted with human SJSA-1 cells at 166.5 kBq, iv after 2 hrs by automated gamma counting method; assay type: ADME, organism-based; settings: in vivo; in short: as §2
[29] = Biodistribution in Bone of athymic mouse xenografted with human SJSA-1 cells at 166.5 kBq, iv after 24 hrs by automated gamma counting method; assay type: ADME, organism-based, Bone element; settings: in vivo; in short: as §2
[30] = Biodistribution in Urinary bladder of athymic mouse xenografted with human SJSA-1 cells at 166.5 kBq, iv after 2 hrs by automated gamma counting method; assay type: ADME, organism-based; settings: in vivo; in short: as §1
[31] = Biodistribution in Thyroid of athymic mouse xenografted with human SJSA-1 cells at 166.5 kBq, iv after 24 hrs by automated gamma counting method; assay type: ADME, organism-based, Thyroid gland; settings: in vivo; in short: as §1
[32] = Biodistribution in Lung of athymic mouse xenografted with human SJSA-1 cells at 166.5 kBq, iv after 2 hrs by automated gamma counting method; assay type: ADME, organism-based; settings: in vivo; in short: as §2
[33] = Stability in human serum assessed as intact peptide level at 37 degC incubated for 1 hr by RP-HPLC analysis; assay type: ADME, cell-free; settings: read-out: Drug uptake
In short: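 125I-labeled peptide was incubated in human serum at 37 °C for up to 72 h. Aliquots were run by RP-HPLC (RP-18 column, ethanol/0.05 M sodium acetate pH 5.5 gradient, 1 mL/min), and intact peptide was expressed as percentage of injected activity.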

With `CC(=O)NC(CCCCNC(=O)c1cccc([125I])c1)C(=O)NCCCCCC(=O)N[C@H](C(=O)N[C@@H](CO)C(=O)N[C@@H](Cc1ccccc1)C(=O)N[C@@]1(C)CCCCCC/C=C/CCC[C@@](C)(C(=O)N[C@@H](CCC(=O)O)C(=O)N[C@@H](CC(N)=O)C(=O)N[C@@H](Cc2ccccc2)C(N)=O)NC(=O)[C@H](CC(C)C)NC(=O)[C@H](CC(C)C)NC(=O)[C@H](C)NC(=O)[C@H](Cc2c[nH]c3ccccc23)NC(=O)[C@H](Cc2ccc(O)cc2)NC(=O)[C@H](CCC(=O)O)NC1=O)[C@@H](C)O` (stereo partly drawn) as the molecule, how does the Drug uptake [1] read?
Its Drug uptake is 0.29 % ID/g.

What about the Drug uptake [2] of the same molecule?
Its Drug uptake is 0.62 % ID/g.

What about the Drug uptake [3] of the same molecule?
The Drug uptake was 0.2 % ID/g.

And the Drug uptake [4]?
The Drug uptake was 0.58 % ID/g.

And the Drug uptake [5]?
The Drug uptake was 1.8 % ID/g.

What about the Drug uptake [6] of the same molecule?
The Drug uptake was 0.88 % ID/g.

And the Drug uptake [7]?
The Drug uptake was 4.44 % ID/g.

And the Drug uptake [8]?
Its Drug uptake is 0.25 % ID/g.

What about the Drug uptake [9] of the same molecule?
The Drug uptake was 1.14 % ID/g.

And the Drug uptake [10]?
The Drug uptake was 1.19 % ID/g.

And the Drug uptake [11]?
Its Drug uptake is 62%.

What about the Drug uptake [12] of the same molecule?
The Drug uptake was 2.52 % ID/g.

And the Drug uptake [13]?
Its Drug uptake is 1.22 % ID/g.

What about the Drug uptake [14] of the same molecule?
Its Drug uptake is 72.8%.

What about the Drug uptake [15] of the same molecule?
Its Drug uptake is 18.41 % ID/g.

And the Drug uptake [16]?
Its Drug uptake is 0.02 % ID/g.

And the Drug uptake [17]?
Its Drug uptake is 2.54 % ID/g.

What about the logD [18] of the same molecule?
Its logD is 1.45.

What about the Drug uptake [19] of the same molecule?
Its Drug uptake is 83.1%.

And the Drug uptake [20]?
Its Drug uptake is 4.27 % ID/g.

What about the Drug uptake [21] of the same molecule?
Its Drug uptake is 6.84 % ID/g.

What about the Drug uptake [22] of the same molecule?
The Drug uptake was 1.9 % ID/g.

And the Drug uptake [23]?
The Drug uptake was 0.24 % ID/g.

What about the Drug uptake [24] of the same molecule?
Its Drug uptake is 0.95 % ID/g.

And the Drug uptake [25]?
The Drug uptake was 1.8 % ID/g.

And the Drug uptake [26]?
Its Drug uptake is 142 %/mg protein.

What about the Drug uptake [27] of the same molecule?
The Drug uptake was 0.25 % ID/g.

And the Drug uptake [28]?
Its Drug uptake is 0.24 % ID/g.

What about the Drug uptake [29] of the same molecule?
Its Drug uptake is 0.16 % ID/g.

And the Drug uptake [30]?
The Drug uptake was 0.58 % ID/g.

What about the Drug uptake [31] of the same molecule?
Its Drug uptake is 0.27 % ID/g.

And the Drug uptake [32]?
Its Drug uptake is 2.72 % ID/g.

What about the remaining at 1 h [33] of the same molecule?
The remaining at 1 h was 98.2%.
